In ChEMBL document CHEMBL1121991, “4-Aroyl-1,3-dihydro-2H-imidazol-2-ones, a new class of cardiotonic agents” (1982):
Several values for one entry are separate records, joined by “and”; a condition that tells them apart may be missing. Identical values can stand only once.

Legend:
Canis familiaris [1] = experiment: The change in mean arterial blood pressure was determined after 1 mg/kg iv administration with 0.5 mg/kg, iv propranolol; type: functional, Canis lupus familiaris
Summary of the method: (§1)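 Anesthetized dogs, N = 6 per group, given test agent 1 mg/kg iv or isoproterenol 0.1 μg/kg iv, with or without propranolol 0.5 mg/kg iv pretreatment. Percent change from control was recorded for contractile force (strain gauge arch) and for mean arterial BP. Values are means ± SE, compared by Student's t test.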

Canis familiaris [2] = experiment: The change in heart rate was determined after 10 min of 0.3 ug/kg administration in the dog heart-lung preparation; type: functional, Canis lupus familiaris
Summary of the method: (§2)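 Dog heart-lung preparation from mongrel dogs of either sex, 11–19 kg, anesthetized with sodium pentobarbital 35 mg/kg iv. Strain gauge arch on the right ventricle; left atrial pressure by atrial cannula transducer; aortic flow by extracorporeal flow meter. Drug was added to the blood reservoir and measured at 10 min, n = 5–8. Change vs control by paired t test.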

Canis familiaris [3] = experiment: The change in stroke volume after 10 min of 3.0 ug/kg administration in the dog heart-lung preparation; type: functional, Canis lupus familiaris; summary of the method: as §2
Canis familiaris [4] = experiment: The change in left atrial pressure after 10 min of 0.3 ug/kg administration in the dog heart-lung preparation; type: functional, Canis lupus familiaris, Cardiac atrium; summary of the method: as §2
Canis familiaris [5] = experiment: The change in heart rate was determined after 10 min of 1.0 ug/kg administration in the dog heart-lung preparation; type: functional, Canis lupus familiaris; summary of the method: as §2
Canis familiaris [6] = experiment: Pharmacological activity for Blood pressure, -20% in anesthetized dog was determined after intravenous administration; type: functional, Canis lupus familiaris
Summary of the method: (§3)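 Anesthetized dogs; contractile force recorded by a left-ventricular Walton-Brodie strain gauge arch, heart rate from lead II EKG, plus blood pressure. Stabilized at least 30 min, then at least three iv doses given, one compound per animal, with return to basal between doses. Doses for +30% force, +15% rate and −20% BP were extrapolated from dose-response curves; geometric mean where repeated.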

Canis familiaris [7] = experiment: The stroke volume was determined after 1.0 mg/kg administration with 20 mg/kg pentobarbital in the dog heart-lung preparation; type: functional, Canis lupus familiaris
Summary of the method: (§4)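 Heart-lung preparation from mongrel dogs anesthetized with pentobarbital 35 mg/kg iv. Failure was induced by adding pentobarbital 20 mg/kg to the blood reservoir, then test agent 1 mg/kg was added. Force, rate, output, stroke volume, left atrial pressure and stroke work were read 10 min later. Five preparations, means ± SE, analysis of variance.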

Canis familiaris [8] = experiment: Stroke work was determined after 1.0 mg/kg administration with 20 mg/kg pentobarbital in the dog heart-lung preparation; type: functional, Canis lupus familiaris; summary of the method: as §4
Canis familiaris [9] = experiment: The change in cardiac contractile force after 1 mg/kg iv administration with 0.5 mg/kg, iv propranolol; type: functional, Canis lupus familiaris, Heart; summary of the method: as §1
Canis familiaris [10] = experiment: The left atrial pressure was determined after 1.0 mg/kg administration with 20 mg/kg pentobarbital in the dog heart-lung preparation; type: functional, Canis lupus familiaris, Cardiac atrium; summary of the method: as §4
Canis familiaris [11] = experiment: The heart rate was determined after 1.0 mg/kg administration with 20 mg/kg pentobarbital in the dog heart-lung preparation; type: functional, Canis lupus familiaris; summary of the method: as §4
Canis familiaris [12] = experiment: The change in stroke volume after 10 min of 1.0 ug/kg administration in the dog heart-lung preparation; type: functional, Canis lupus familiaris; summary of the method: as §2
Canis familiaris [13] = experiment: The change in cardiac contractile force after 1 mg/kg iv administration, activity is expressed as % change.; type: functional, Canis lupus familiaris, Heart; summary of the method: as §1
Canis familiaris [14] = experiment: The change in left atrial pressure was determined after 10 min of 3.0 ug/kg administration in the dog heart-lung preparation; type: functional, Canis lupus familiaris, Cardiac atrium; summary of the method: as §2
Canis familiaris [15] = experiment: The change in mean arterial blood pressure was determined after 1 mg/kg iv administration; type: functional, Canis lupus familiaris; summary of the method: as §1
Canis familiaris [16] = experiment: The change in cardiac contractile force after 10 min of 3.0 ug/kg administration in the dog heart-lung preparation; type: functional, Canis lupus familiaris; summary of the method: as §2
Canis familiaris [17] = experiment: The change in heart rate was determined after 10 min of 3.0 ug/kg administration in the dog heart-lung preparation; type: functional, Canis lupus familiaris; summary of the method: as §2
Canis familiaris [18] = experiment: The change in stroke volume was determined after 10 min of 1.0 ug/kg administration in the dog heart-lung preparation; type: functional, Canis lupus familiaris; summary of the method: as §2
Canis familiaris [19] = experiment: The change in left atrial pressure was determined after 10 min of 0.3 ug/kg administration in the dog heart-lung preparation; type: functional, Canis lupus familiaris, Cardiac atrium; summary of the method: as §2
Canis familiaris [20] = experiment: The change in left atrial pressure was determined after 10 min of 3.0 ug/kg administration in the dog heart-lung preparation.; type: functional, Canis lupus familiaris, Cardiac atrium; summary of the method: as §2
Canis familiaris [21] = experiment: The cardiac contractile force was determined after 1.0 mg/kg administration with 20 mg/kg pentobarbital in the dog heart-lung preparation; type: functional, Canis lupus familiaris; summary of the method: as §4
Canis familiaris [22] = experiment: Pharmacological activity for Contractile force, +30% in anesthetized dog was determined after intravenous administration; type: functional, Canis lupus familiaris; summary of the method: as §3
Canis familiaris [23] = experiment: Pharmacological activity for heart rate +15% in anesthetized dog was determined after intravenous administration; type: functional, Canis lupus familiaris; summary of the method: as §3
Canis familiaris [24] = experiment: The change in cardiac contractile force was determined after 10 min of 1.0 ug/kg administration in the dog heart-lung preparation; type: functional, Canis lupus familiaris; summary of the method: as §2
Canis familiaris [25] = experiment: The change in cardiac contractile force was determined after 10 min of 3.0 ug/kg administration in the dog heart-lung preparation; type: functional, Canis lupus familiaris; summary of the method: as §2
Canis familiaris [26] = experiment: The cardiac output was determined after 1.0 mg/kg administration with 20 mg/kg pentobarbital in the dog heart-lung preparation; type: functional, Canis lupus familiaris; summary of the method: as §4
Canis familiaris [27] = experiment: The change in cardiac contractile force was determined after 10 min of 0.3 ug/kg administration in the dog heart-lung preparation; type: functional, Canis lupus familiaris; summary of the method: as §2
Canis familiaris [28] = experiment: (§5) The change in cardiac output was determined after 10 min of 3.0 ug/kg administration in the dog heart-lung preparation; type: functional, Canis lupus familiaris; summary of the method: as §2
Canis familiaris [29] = experiment: The change in stroke volume was determined after 10 min of 3.0 ug/kg administration in the dog heart-lung preparation; type: functional, Canis lupus familiaris; summary of the method: as §2
Canis familiaris [30] = experiment: as §5; type: functional, Canis lupus familiaris; summary of the method: as §2; remark: listed apart in the source
Canis familiaris [31] = experiment: The change in stroke volume was determined after 10 min of 0.3 ug/kg administration in the dog heart-lung preparation; type: functional, Canis lupus familiaris; summary of the method: as §2

In the case of `COc1ccc(C(=O)c2[nH]c(O)nc2C)cc1`, the Change (Canis familiaris [1]) is reported as -33%, the Change (Canis familiaris [2]) is reported as 22% and 14% and the Change (Canis familiaris [3]) is reported as -18%. The Change (Canis familiaris [4]) was -1.6 mmHg, the Change (Canis familiaris [5]) was 35% and 23% and the Equieffective dose (Canis familiaris [6]) was 0.65 mg/kg. The Stroke volume (Canis familiaris [7]) was 7 mL, the Stroke work (Canis familiaris [8]) was 7.7 g and the Change (Canis familiaris [9]) was 144%. It also gave a Left atrial pressure (Canis familiaris [10]) of 2.6 mmHg, a Heart rate (Canis familiaris [11]) of 151 beats min-1 and a Change (Canis familiaris [12]) of -16%. It also gave a Change (Canis familiaris [13]) of 127%, a Change (Canis familiaris [14]) of -43% and a Change (Canis familiaris [15]) of -27%. The Change (Canis familiaris [16]) was 179%, the Change (Canis familiaris [17]) was 41% and 28% and the Change (Canis familiaris [18]) was -1.1 mL. For the same compound, the Change (Canis familiaris [19]) was -49%, the Change (Canis familiaris [20]) was -1.1 mmHg and the Cardiac contractile force (Canis familiaris [21]) was 88 g. The Equieffective dose (Canis familiaris [22]) was 0.16 mg/kg, the Equieffective dose (Canis familiaris [23]) was 0.4 mg/kg and the Change (Canis familiaris [24]) was 96.7% and 121%. For the same compound, the Change (Canis familiaris [25]) was 129 g, the Cardiac output (Canis familiaris [26]) was 1053 mL/min and the Change (Canis familiaris [27]) was 62% and 88%. For the same compound, the Change (Canis familiaris [28]) was 46 mL/min, the Change (Canis familiaris [29]) was -1.2 mL and the Change (Canis familiaris [30]) was 4%. For the same compound, the Change (Canis familiaris [31]) was -0.7% and -10%.
